# Published values from different studies.
# Each line is one published result; the experiments were not run side by side.
Compound,system,setting,half-life [h]
COc1ccc(C[C@@H](C(=O)NO)n2cc(CNS(=O)(=O)c3ccc(-c4ccccc4)s3)nn2)cc1,"female CD-1 mouse, plasma","intraperitoneal, 50 mg/kg",0.5
Cc1cc(C)cc(NC(=O)c2cnn(-c3ccc(C(C)C)cc3)c2C2CCNCC2)c1,"SCID mouse, plasma","oral, 50 mg/kg, single dose",~2
CC[C@H](C)[C@@H]1NC(=O)[C@@](C)(NC(=O)[C@H](CCCNC(=N)N)NC(=O)[C@H](CC(C)C)NC(=O)[C@@H](NC(=O)[C@H](CCC(N)=O)NC(=O)[C@H](CC(C)C)NC(C)=O)[C@@H](C)O)CCCC=CCCC[C@@](C)(C(=O)N[C@@H](CC(C)C)C(=O)N[C@@H](Cc2ccc3ccccc3c2)C(N)=O)NC(=O)[C@H](CCCNC(=N)N)NC(=O)[C@H](CCC(N)=O)NC1=O,"male BALB/c mouse, plasma","intravenous, 15 mg/kg",1.8
[Cl-].c1csc([I+]c2cccs2)c1,"mouse, plasma","intraperitoneal, 6 mg/kg",0.08
CC(C)(C)c1ccc(O)c(CN(Cc2cc(C(C)(C)C)ccc2O)C2CCC(NC(N)=O)CC2)c1 (centres unmarked),"male C57BL/6 mouse, plasma","oral, 10 mg/kg, single dose",2.7
CCc1cc(OC)c2nccc(N3CCc4c(cc(Cn5ccnc5)cc4-c4cn(C)nc4C(F)(F)F)C3=O)c2c1,"male CD-1 mouse, plasma","oral, 150 mg/kg",1.6
Cn1cnc2c(F)c(Nc3ccc(Br)cc3Cl)c(C(=O)NOCCO)cc21,"nude mouse, liver","oral, 5 mg/kg, single dose, tumour-bearing",3.5
CNC(=O)c1cc(OC)cc2c(N3CCc4c(cc(Cn5ccnc5)cc4-c4cn(C)nc4C(F)(F)F)C3=O)ccnc12,"male CD-1 mouse, plasma","intravenous, 3 mg/kg",1.1
COc1nc(-c2cc(C)c(N[C@@H](C)c3cc(F)cc(F)c3)nn2)ccc1-n1cnc(C)c1,"male CD-1 mouse, plasma","intravenous, 1 mg/kg, single dose",3.1
CCc1ccc(Cc2cc([C@@H]3O[C@H](CO)[C@@H](O)[C@H](O)[C@H]3O)cc3c2CCC3)cc1,"male C57BL/6 mouse, plasma","intravenous, 1 mg/kg",2.9
CC=Cc1ccc(O)c(OC)c1,"mouse, lung","intranasal, 100 mg/kg",0.521
CCc1cc(C(=O)NC)c2nccc(N3CCc4c(cc(Cn5ccnc5)cc4-c4cn(C)nc4C(F)(F)F)C3=O)c2c1,"male CD-1 mouse, plasma","oral, 150 mg/kg",1.6
O=C(NCCN1CCCC1)c1cc(-c2ccc(CN3CCOCC3)cc2)nc2ccc(F)cc12,"female NMRI mouse, blood","oral, 3 mg/kg",19
CN1CCC[C@H](CN2c3ccccc3Sc3ccccc32)C1.Cl,"mouse, plasma","intraperitoneal, 32 mg/kg, single dose",2.82
CN(C)C/C=C/C(=O)Nc1ccc(O[C@@H]2CCC[C@@H](Nc3ncc(Cl)c(-c4c[nH]c5ccccc45)n3)C2)cc1,"male Swiss mouse, plasma","intravenous, 3 mg/kg",2.25
CNC(=O)[C@H](Cc1c[nH]cn1)NC(=O)CN(CCCc1ccccc1)CC(=O)O,"male C57BL/6 mouse, plasma","intraperitoneal, 30 mg/kg",0.15
CNCCN(C)c1cc(C#N)cc(CCc2cc(C)cc(N)n2)c1,"male BALB/c mouse, brain","intravenous, 2 mg/kg",24.8
CC1(C)CC[C@]2(C(=O)O)CC[C@]3(C)C(=CC[C@@H]4[C@@]5(C)C[C@@H](O)[C@H](OC(=O)/C=C/c6ccc(O)cc6)C(C)(C)[C@@H]5CC[C@]43C)[C@@H]2C1 (relative stereo),"mouse, plasma","intraperitoneal, 85 µmol/kg, single dose",34.3
Cc1cc(NC(=O)c2cccc3cc(-c4cccc5[nH]nc(N)c45)ccc23)ccc1F,"male CD-1 mouse, plasma","oral, 10 mg/kg",2.15
Cc1cc(Nc2ccc(S(F)(F)(F)(F)F)cc2)n2ncnc2n1,"male Swiss mouse, plasma","oral, 100 mg/kg, single dose",14
Nc1ccc(-c2ccncc2)cc1NC(=O)N1CCCC1,"male C57BL/6 mouse, brain","intraperitoneal, 10 mg/kg",0.462
NC(=S)NN=Cc1ncccc1N,"female C57BL/6 mouse, plasma","intravenous, 20 mg/kg",1.08
O=C(Nc1ccc(C(F)(F)F)cc1)N1CCC(Cc2cccc(Oc3ccc(C(F)(F)F)cn3)c2)CC1,"male Swiss mouse, blood","oral, 1 mg/kg",5.1
CCOc1ccc(Cc2cc([C@@H]3O[C@H](CO)[C@@H](O)[C@H](O)[C@H]3O)ccc2Cl)cc1,"male C57BL/6 mouse, plasma","oral, 1 mg/kg",3.7
COc1ccc(C(O)COc2ccc(-c3csc(-c4ccc(OCC(O)c5ccc(OC)c(OC)c5)cc4)n3)cc2)cc1OC (centres unmarked),"C57BL/6 mouse, plasma","oral, 30 mg/kg",4.3
O=C(Nc1ccc(Cl)c(Cl)c1)c1ccc(N2CCNCC2)c([N+](=O)[O-])c1,"male mouse, plasma","intravenous, 3 mg/kg",3.6
OC[C@H]1O[C@@H](c2ccc(Cl)c(Cc3ccc(O[C@H]4CCOC4)cc3)c2)[C@H](O)[C@@H](O)[C@@H]1O,"CD-1 mouse, plasma","oral, 10 mg/kg",0.5
Cc1nc(-c2cnc(NC(C)C)n(C)c2=O)ccc1Oc1ccnc(-c2cnn(C)c2)c1,"female mouse, plasma","oral, 15 mg/kg, single dose",6.85
COc1cc(OC)c2nccc(N3CCc4c(cc(Cn5ccnc5)cc4-c4cn(C)nc4C(F)(F)F)C3=O)c2c1,"male CD-1 mouse, plasma","intravenous, 3 mg/kg",0.5
COc1nc(-c2cc(C)c(N[C@@H](C)c3c(F)cc(F)cc3F)nn2)ccc1-n1cnc(C)c1,"male CD-1 mouse, plasma","intravenous, 1 mg/kg, single dose",3.1
CNC(=O)[C@H](Cc1c[nH]cn1)NC(=O)CN(CCCc1ccccc1)CC(=O)OC,"male C57BL/6 mouse, plasma","intraperitoneal, 30 mg/kg",0.117
COc1ccc2nccc(N3CCc4c(cc(Cn5ccnc5)cc4-c4cn(C)nc4C(F)(F)F)C3=O)c2c1,"male CD-1 mouse, plasma","oral, 50 mg/kg",0.8
Cc1nc(NC2Cc3cc(F)c(F)cc3C2)c2c(C)noc2n1,"male Swiss mouse, plasma","oral, 20 mg/kg",0.9
COc1cc2c(Nc3ccc(Cl)c(Cl)c3F)ncnc2cc1OC[C@@H]1C[C@@H]2CN(C)C[C@@H]2C1,"FVB mouse, brain","oral, 70 mg/kg, single dose",13.3
C=CC(=O)N1C[C@H](n2c(C#CC3CC3)c(C(=O)N[C@H](C)c3ccccc3)c3c(N)ncnc32)C[C@@H]1C,"male nude mouse, plasma","oral, 6.25 mg/kg, single dose",2.15
CC(C)Oc1c(NC(=O)c2ccc(NC(=O)[C@H](CC(N)=O)NC(=O)c3ccc(NC(=O)c4ccc(C#N)cc4)cc3)cc2)ccc(C(=O)Nc2ccc(C(=O)O)cc2)c1O,"male CD-1 mouse, plasma","subcutaneous, 5 mg/kg, single dose",1.65
C=C(C[C@H](N)C(=O)O)C(=O)NCc1ccc(F)cc1,"male CD-1 mouse, plasma","intravenous, 2.5 mg/kg",0.8
NCC1CCN(c2nc(-c3ccncc3)nc3sc4c(c23)CCCC4)CC1,"female CD-1 mouse, plasma","oral, 20 mg/kg",7.8
Cc1noc(-c2ccc(CSCCC(=O)O)cc2)c1NC(=O)O[C@H](C)c1ccccc1Cl,"mouse, plasma","oral, 50 mg/kg",0.98
COc1ccc(NC(=O)N2CCCCN3[C@H](COCCC(=O)O)[C@H](c4ccc(C#Cc5ccccc5)cc4)[C@@H]3C2)cc1,"mouse, plasma",intravenous,2
C[C@H]1CCCN1Cc1nc2cc(NC(=O)c3ccc4c(cnn4C)c3)ccc2[nH]1,"female BALB/c mouse, plasma","oral, 100 mg/kg",0.83
O=C(Nc1nc(-c2ccc(O)c(O)c2)c(-c2ccccc2)s1)c1ccc(O)c(O)c1,"female nude mouse, plasma","oral, 800 mg/kg",10
Cc1ccc2cncc(N3CCc4c(cc(Cn5ccnc5)cc4-c4cn(C)nc4C(F)(F)F)C3=O)c2c1,"male CD-1 mouse, plasma","oral, 10 mg/kg",1.1
Oc1nc2nonc2cc1Nc1ccc(OC(F)(F)F)cc1C(F)(F)F,"male C57BL/6 mouse, plasma","oral, 10 mg/kg",> 15
